In ChEMBL document CHEMBL4673245, “Discovery of AZD9833, a Potent and Orally Bioavailable Selective Estrogen Receptor Degrader and Antagonist” (J Med Chem, 2020):
Calls of active or inactive are those of the source. No cut-off for these calls is given here.

Legend:
[1] = target: Voltage-gated inwardly rectifying potassium channel KCNH2 (Homo sapiens, UniProt Q12809); assay: Inhibition of human ERG by plate-based planar patch clamp technique
In short: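 hERG tail current inhibition recorded on a plate-based planar patch clamp system; IC50 reported.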

[2] = target: T1, Estrogen receptor (Homo sapiens) (UniProt P03372); assay: Induction of ERalpha degradation in human CAMA1 cells assessed as decrease in ER-alpha level at 0.1 uM by Western blot analysis relative to fulvestrant; format: cell-based; parameters: scale not given: the % may be the effect or the level left; conditions: CAMA-1
T1 sequence (whole entry): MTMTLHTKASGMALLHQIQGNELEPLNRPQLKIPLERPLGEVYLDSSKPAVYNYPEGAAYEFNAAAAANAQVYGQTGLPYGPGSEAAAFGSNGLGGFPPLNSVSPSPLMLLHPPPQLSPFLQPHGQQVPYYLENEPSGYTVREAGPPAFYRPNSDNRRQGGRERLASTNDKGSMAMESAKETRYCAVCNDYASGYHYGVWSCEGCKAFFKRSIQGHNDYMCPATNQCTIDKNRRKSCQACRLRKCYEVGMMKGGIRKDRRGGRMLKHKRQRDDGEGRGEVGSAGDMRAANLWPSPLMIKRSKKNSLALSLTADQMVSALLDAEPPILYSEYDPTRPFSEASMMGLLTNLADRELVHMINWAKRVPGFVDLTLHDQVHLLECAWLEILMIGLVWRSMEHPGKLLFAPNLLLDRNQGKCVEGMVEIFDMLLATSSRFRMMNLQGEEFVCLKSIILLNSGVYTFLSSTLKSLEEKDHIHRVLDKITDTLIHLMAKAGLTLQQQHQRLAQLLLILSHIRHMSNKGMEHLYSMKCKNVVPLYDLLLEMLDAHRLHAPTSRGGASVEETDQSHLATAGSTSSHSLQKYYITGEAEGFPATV
In short: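 Western blot for ERα in MCF-7 and CAMA-1 cells after treatment at 0.1 µM. ER level is expressed as % degradation relative to fulvestrant, from a single experiment (n = 1).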

[3] = target: T1, Estrogen receptor (Homo sapiens); assay: Induction of ERalpha degradation in human MCF7 cells assessed as decrease in ER-alpha level at 0.1 uM by Western blot analysis relative to fulvestrant; format: cell-based; parameters: scale not given: the % may be the effect or the level left
[4] = Intrinsic clearance in human hepatocytes assessed per million cells; format: ADME, cell-based, Hepatocyte; conditions: read-out: CLH
In short: (§1)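 Hepatocyte intrinsic clearance measured from DMSO stock in isolated hepatocytes diluted to 1x10⁶ cells/mL; rate expressed as µl/min/10⁶ cells.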

[5] = Intrinsic clearance in rat hepatocytes assessed per million cells; format: ADME, cell-based, Hepatocyte; conditions: read-out: CLH; in short: as §1
[6] = Fraction unbound in human plasma by equilibrium dialysis method; format: ADME, cell-free
In short: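 Fraction unbound measured from DMSO stock by equilibrium dialysis in 10% human plasma.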

[7] = Lipophilicity, log D of the compound in buffer and octanol at pH 7.4 by shake flask method; format: physicochemical
In short: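 logD at pH 7.4 by shake flask, buffer/octanol volume ratio 100:1.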

[8] = target: T1, Estrogen receptor (Homo sapiens); assay: Induction of ERalpha degradation in human MCF7 cells assessed as maximum degradation incubated for 18 to 24 hrs by Alexa fluor 488/Hoechst staining based immunofluorescence imaging analysis relative to fulvestrant; format: cell-based; conditions: time lower […], time upper […]
Estrogen receptor [9] = target: T2, Estrogen receptor (Homo sapiens, UniProt P03372); assay: Induction of ERalpha degradation in human MCF7 cells assessed as decrease in ER-alpha level incubated for 18 to 24 hrs by Alexa fluor 488/Hoechst staining based immunofluorescence imaging analysis; format: cell-based
T2 sequence (P03372 whole entry): T1 sequence (whole entry)
In short: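 ER degradation in MCF-7 cells via cellular degradation assay; n ≥ 2, degradation also expressed as %Dmax relative to fulvestrant.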

Estrogen receptor [10] = target: T2, Estrogen receptor; assay: Displacement of fluormone ES2 green reagent from human GST-tagged ERalpha LBD (282 to 595 residues) expressed in baculovirus infected insect cells incubated for 1 hrs by TR-FRET Lanthascreen assay
Cytochrome P450 2C9 = Cytochrome P450 2C9 (Homo sapiens, UniProt P11712); assay: Inhibition of CYP2C9 in human liver microsomes; format: ADME; conditions: human, microsomes
Cytochrome P450 2C9, sequence (P11712 whole entry, canonical isoform): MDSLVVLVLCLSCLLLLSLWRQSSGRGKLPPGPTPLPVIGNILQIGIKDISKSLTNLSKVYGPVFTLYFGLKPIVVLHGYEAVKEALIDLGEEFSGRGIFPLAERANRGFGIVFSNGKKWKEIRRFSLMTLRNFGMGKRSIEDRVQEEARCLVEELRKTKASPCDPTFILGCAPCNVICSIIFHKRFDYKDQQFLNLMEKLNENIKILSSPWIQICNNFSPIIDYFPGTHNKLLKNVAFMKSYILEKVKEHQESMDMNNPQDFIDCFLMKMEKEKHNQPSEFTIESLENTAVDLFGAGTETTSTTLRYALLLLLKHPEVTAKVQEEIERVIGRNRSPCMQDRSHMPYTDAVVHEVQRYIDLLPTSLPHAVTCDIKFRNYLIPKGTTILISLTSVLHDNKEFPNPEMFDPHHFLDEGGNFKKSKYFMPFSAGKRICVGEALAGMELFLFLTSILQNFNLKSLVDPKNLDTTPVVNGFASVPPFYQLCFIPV
In short: (§2)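 High-throughput human liver microsome panel of five CYP isoforms; inhibition reported as IC50.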

Cytochrome P450 2C19 = Cytochrome P450 2C19 (Homo sapiens, UniProt P33261); assay: Inhibition of CYP2C19 in human liver microsomes; format: ADME; conditions: human, microsomes; in short: as §2
Cytochrome P450 2C19, sequence (P33261 whole entry): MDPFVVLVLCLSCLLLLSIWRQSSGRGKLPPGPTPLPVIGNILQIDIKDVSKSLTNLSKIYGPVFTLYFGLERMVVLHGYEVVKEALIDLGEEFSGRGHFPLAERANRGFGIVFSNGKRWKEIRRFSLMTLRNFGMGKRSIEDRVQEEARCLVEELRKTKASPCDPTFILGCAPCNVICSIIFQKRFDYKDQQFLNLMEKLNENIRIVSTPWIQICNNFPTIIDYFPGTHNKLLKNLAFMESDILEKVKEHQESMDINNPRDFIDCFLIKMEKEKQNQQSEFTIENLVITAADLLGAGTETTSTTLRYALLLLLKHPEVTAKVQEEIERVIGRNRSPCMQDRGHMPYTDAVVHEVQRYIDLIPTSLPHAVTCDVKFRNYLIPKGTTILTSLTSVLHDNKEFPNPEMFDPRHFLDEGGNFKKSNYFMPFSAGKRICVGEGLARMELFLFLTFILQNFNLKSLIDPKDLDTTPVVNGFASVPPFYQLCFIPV

Cytochrome P450 1A2 = target: T3, Cytochrome P450 1A2 (Homo sapiens, UniProt P05177); assay: Inhibition of CYP1A2 in human liver microsomes; format: ADME; conditions: human, microsomes; in short: as §2
T3 sequence (P05177 whole entry): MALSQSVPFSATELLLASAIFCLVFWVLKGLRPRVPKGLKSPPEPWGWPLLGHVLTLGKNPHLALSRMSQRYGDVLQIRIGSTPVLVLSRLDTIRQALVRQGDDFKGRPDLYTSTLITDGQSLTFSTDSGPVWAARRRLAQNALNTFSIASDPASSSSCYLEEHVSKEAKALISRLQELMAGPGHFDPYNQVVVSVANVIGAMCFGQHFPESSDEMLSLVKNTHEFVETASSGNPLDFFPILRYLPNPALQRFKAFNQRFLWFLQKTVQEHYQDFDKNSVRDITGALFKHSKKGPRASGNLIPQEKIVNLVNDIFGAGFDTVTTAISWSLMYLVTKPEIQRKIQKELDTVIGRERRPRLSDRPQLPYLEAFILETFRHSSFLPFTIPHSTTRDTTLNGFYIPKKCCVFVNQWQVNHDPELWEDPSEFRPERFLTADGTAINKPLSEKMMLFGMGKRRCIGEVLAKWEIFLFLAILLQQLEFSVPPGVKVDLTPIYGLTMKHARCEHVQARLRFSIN

[11] = Dissociation constant, dibasic pKa of compound in 0.1 M potassium chloride in presence of piperidine by UV-vis spectroscopy; format: physicochemical
[12] = Oral bioavailability in rat at 1 mg/kg; format: ADME, organism-based; conditions: in vivo
In short: (§3)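 Rat PK: single IV dose 0.5 mg/kg and oral dose 1 mg/kg, formulated in 5% DMSO:95% hydroxypropyl-β-cyclodextrin (30% w/v), dosed at 1 mL/kg IV and 4 mL/kg PO.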

[13] = Half-life in rat at 0.5 mg/kg, iv or 1 mg/kg, po; format: ADME, organism-based; conditions: in vivo; in short: as §3
[14] = Volume of distribution at steady state in rat at 0.5 mg/kg, iv or 1 mg/kg, po; format: ADME, organism-based; conditions: in vivo, read-out: Vdss
In short: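 Rat dosed IV at 0.5 mg/kg and PO at 1 mg/kg, both formulated in 5% DMSO:95% hydroxypropyl-β-cyclodextrin (30% w/v), at 1 mL/kg IV and 4 mL/kg PO. Vdss (L/kg) derived from the pharmacokinetic profile after dosing.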

[15] = Clearance in rat at 0.5 mg/kg, iv or 1 mg/kg, po; format: ADME, organism-based; conditions: in vivo; in short: as §3
Cytochrome P450 3A4 = Cytochrome P450 3A4 (Homo sapiens, UniProt P08684); assay: Inhibition of CYP3A4 in human liver microsomes; format: ADME; in short: as §2
Cytochrome P450 3A4, sequence (P08684 whole entry): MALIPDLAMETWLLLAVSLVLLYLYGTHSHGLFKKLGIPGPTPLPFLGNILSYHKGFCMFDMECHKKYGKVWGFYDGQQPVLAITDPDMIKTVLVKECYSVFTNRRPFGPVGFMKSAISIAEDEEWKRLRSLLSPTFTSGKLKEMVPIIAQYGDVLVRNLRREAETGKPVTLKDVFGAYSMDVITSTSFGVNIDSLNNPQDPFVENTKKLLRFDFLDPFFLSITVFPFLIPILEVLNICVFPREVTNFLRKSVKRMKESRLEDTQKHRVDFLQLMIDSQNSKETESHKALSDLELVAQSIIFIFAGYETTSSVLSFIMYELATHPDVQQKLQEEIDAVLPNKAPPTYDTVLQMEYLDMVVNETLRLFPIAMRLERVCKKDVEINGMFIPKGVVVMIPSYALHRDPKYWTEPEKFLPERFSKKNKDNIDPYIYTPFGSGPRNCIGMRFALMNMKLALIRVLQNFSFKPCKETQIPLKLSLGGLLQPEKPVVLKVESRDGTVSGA

Cytochrome P450 2D6 = Cytochrome P450 2D6 (Homo sapiens, UniProt P10635); assay: Inhibition of CYP2D6 in human liver microsomes; format: ADME; in short: as §2
Cytochrome P450 2D6, sequence (P10635 whole entry): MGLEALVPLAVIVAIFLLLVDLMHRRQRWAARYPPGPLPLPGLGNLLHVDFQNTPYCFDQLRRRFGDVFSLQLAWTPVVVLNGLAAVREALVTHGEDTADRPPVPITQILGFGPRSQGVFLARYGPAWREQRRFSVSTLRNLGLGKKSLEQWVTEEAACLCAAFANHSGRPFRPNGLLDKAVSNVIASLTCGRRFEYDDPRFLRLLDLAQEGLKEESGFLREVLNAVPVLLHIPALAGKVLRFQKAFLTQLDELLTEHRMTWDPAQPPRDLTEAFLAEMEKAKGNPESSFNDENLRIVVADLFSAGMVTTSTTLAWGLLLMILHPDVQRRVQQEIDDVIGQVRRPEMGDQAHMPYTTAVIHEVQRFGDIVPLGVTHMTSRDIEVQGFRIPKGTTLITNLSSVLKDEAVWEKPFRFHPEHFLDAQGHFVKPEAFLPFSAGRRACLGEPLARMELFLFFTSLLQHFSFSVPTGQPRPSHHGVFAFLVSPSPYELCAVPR

[16] = Dissociation constant, dibasic pKa of compound in 0.1 M potassium chloride in presence of azetidine by UV-vis spectroscopy; format: physicochemical
[17] = Fraction unbound in dog plasma; format: ADME, cell-free, Canis lupus familiaris
[18] = Fraction unbound in mouse plasma; format: ADME, cell-free
[19] = Fraction unbound in rat plasma; format: ADME, cell-free
[20] = Solubility of compound in phosphate buffer at pH 7.4 incubated for 24 hrs at 25 degree C; format: physicochemical
In short: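 Aqueous phosphate buffer pH 7.4, compound added from DMSO stock, equilibrated 24 h at 25 °C.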

MCF7 = assay: Antitumor activity against human […] cells xenografted in CB17 SCID mouse assessed as tumor regression at 5 mg, po administered via gavage three times a week for 21 days; format: functional, organism-based; conditions: time 21.0 day
Mus musculus = assay: In vivo antagonist activity at ERalpha in human MCF7 cells xenografted CB17 SCID mouse assessed as decrease in PR expression level at 5 mg, po administered via gavage three times a week for 21 days measured 24 hrs post last dose by Western blot analysis; format: functional, organism-based; conditions: time 21.0 day

Voltage-gated inwardly rectifying potassium channel KCNH2, sequence (Q12809 whole entry): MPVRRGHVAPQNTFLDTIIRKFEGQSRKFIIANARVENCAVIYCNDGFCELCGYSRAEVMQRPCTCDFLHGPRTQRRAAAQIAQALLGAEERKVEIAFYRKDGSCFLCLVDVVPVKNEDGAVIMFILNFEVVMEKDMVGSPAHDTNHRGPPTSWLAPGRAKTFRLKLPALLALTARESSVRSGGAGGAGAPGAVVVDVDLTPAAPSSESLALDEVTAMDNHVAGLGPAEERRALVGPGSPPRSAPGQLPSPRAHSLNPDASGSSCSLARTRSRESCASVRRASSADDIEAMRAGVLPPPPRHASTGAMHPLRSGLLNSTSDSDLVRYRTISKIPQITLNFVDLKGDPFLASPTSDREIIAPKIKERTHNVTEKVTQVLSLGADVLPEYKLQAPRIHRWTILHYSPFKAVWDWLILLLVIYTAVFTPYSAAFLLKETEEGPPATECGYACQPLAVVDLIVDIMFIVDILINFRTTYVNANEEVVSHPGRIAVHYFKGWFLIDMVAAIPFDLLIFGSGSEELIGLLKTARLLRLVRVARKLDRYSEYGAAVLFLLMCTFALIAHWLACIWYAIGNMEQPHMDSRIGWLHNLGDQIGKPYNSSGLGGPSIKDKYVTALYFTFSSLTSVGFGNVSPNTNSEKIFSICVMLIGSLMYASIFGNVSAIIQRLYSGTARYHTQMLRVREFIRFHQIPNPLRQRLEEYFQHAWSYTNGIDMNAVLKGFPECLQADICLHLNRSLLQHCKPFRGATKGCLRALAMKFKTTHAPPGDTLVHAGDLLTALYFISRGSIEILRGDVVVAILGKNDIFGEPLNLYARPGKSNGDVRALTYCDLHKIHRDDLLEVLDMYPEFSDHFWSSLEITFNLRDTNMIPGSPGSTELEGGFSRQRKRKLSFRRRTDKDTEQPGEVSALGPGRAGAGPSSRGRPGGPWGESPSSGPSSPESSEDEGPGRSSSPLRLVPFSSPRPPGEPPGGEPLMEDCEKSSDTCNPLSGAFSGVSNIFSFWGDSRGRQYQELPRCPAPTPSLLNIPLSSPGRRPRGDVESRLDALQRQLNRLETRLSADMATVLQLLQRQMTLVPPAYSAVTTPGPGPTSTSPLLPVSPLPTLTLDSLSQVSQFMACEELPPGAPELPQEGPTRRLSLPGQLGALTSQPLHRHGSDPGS

C[C@@H]1Cc2c(ccc3[nH]ncc23)[C@@H](c2ccc(N[C@H]3CCN(CCCF)C3)cn2)N1CC(F)(F)F
IC50 [1]: 13000 nM | Activity [2]: 104% | Activity [3]: 95% | hepatocyte CLint [4]: 5 µL/min/1e6 cells | hepatocyte CLint [5]: 22 µL/min/1e6 cells | fraction unbound [6]: 0.18 | logD [7]: 3 | Emax [8]: 99% | IC50 (Estrogen receptor [9]): 0.126 nM | IC50 (Estrogen receptor [10]): 2.51 nM

COc1cc(NC2CN(CCCF)C2)ccc1[C@@H]1c2ccc3[nH]ncc3c2C[C@@H](C)N1CC1(F)CC1
inhibition (INH) (Cytochrome P450 2C9): Not Active | inhibition (INH) (Cytochrome P450 2C19): Not Active | inhibition (INH) (Cytochrome P450 1A2): Not Active | pKa [11]: 7.8 | bioavailability [12]: 3% | half-life [13]: 11 h | Vd [14]: 71 L/kg | clearance [15]: 125 mL/min/kg | IC50 (Cytochrome P450 3A4): 11000 nM | IC50 (Cytochrome P450 2D6): 1200 nM | pKa [16]: 8.7 | fraction unbound [17]: 0.22 | fraction unbound [18]: 0.39 | fraction unbound [19]: 0.51 | solubility at 24 h [20]: > 900 µM | Activity [2]: 84% | Activity [3]: 89% | hepatocyte CLint [5]: 7 µL/min/1e6 cells | fraction unbound [6]: 0.34 | Emax [8]: 96% | IC50 (Estrogen receptor [9]): 0.316 nM | IC50 (Estrogen receptor [10]): 7.94 nM

C[C@@H]1Cc2c(ccc3[nH]ccc23)[C@@H](c2ccc(NC3CN(CCCF)C3)cn2)N1CC(F)(F)F
Activity [2]: 85% | Activity [3]: 98% | hepatocyte CLint [4]: 3 µL/min/1e6 cells | hepatocyte CLint [5]: 10 µL/min/1e6 cells | fraction unbound [6]: 0.073 | logD [7]: 3.2 | Emax [8]: 98% | IC50 (Estrogen receptor [9]): 0.158 nM | IC50 (Estrogen receptor [10]): 3.16 nM

C[C@@H]1Cc2c(ccc3[nH]ncc23)[C@@](C)(c2ccc(NC3CN(CCCF)C3)cn2)N1CC(F)F
IC50 [1]: 13000 nM | hepatocyte CLint [5]: 114 µL/min/1e6 cells | fraction unbound [6]: 0.1 | Emax [8]: 96% | IC50 (Estrogen receptor [9]): 1 nM | IC50 (Estrogen receptor [10]): 10 nM

C[C@]12CC[C@@H]3c4ccc(O)cc4C[C@@H](CCCCCCCCC[S+]([O-])CCCC(F)(F)C(F)(F)F)[C@H]3[C@@H]1CC[C@@H]2O (stereo partly drawn)
Activity (MCF7): Active | Activity (Mus musculus): Active

C[C@@H]1Cc2c(ccc3[nH]ncc23)[C@@H](c2ccc(OCCN3CC(CF)C3)cn2)N1CC(F)(F)F
Activity [2]: 80% | Activity [3]: 91% | hepatocyte CLint [4]: 3 µL/min/1e6 cells | hepatocyte CLint [5]: 45 µL/min/1e6 cells | fraction unbound [6]: 0.22 | logD [7]: 3 | Emax [8]: 96% | IC50 (Estrogen receptor [9]): 0.398 nM | IC50 (Estrogen receptor [10]): 1.26 nM
